In brackets after ≈: the same amount, converted by molar mass.
What was measured:
[1] = system: Trichophyton rubrum LM 237; assay: MIC99 by broth microdilution; type: cell-based; details: LM237, 168 h, read-out: MIC99 T. rubrum
Method in brief: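 T. rubrum was cultured on Sabouraud dextrose agar at 27 °C for one week. Actively growing mycelium was collected into sterile distilled water with broken coverslips as inoculum. Test compound in 5% aqueous DMSO was diluted twofold serially in SDA over 2.0 × 10−1 to 2.4 × 10−5 mg mL−1. Plates were held at 30 °C and scored visually after 7 days. Run in triplicate with solvent blanks; amphotericin B and fluconazole as references.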

[2] = Water thermodynamic solubility by HPLC; type: physicochemical; details: ultrapure water, 25 °C, thermodynamic from solid
[3] = literature value; cited from earlier work

Compound | MIC99 [1] | solubility at 24 h [2] | Aqueous solubility at 25 °C [3]
C[C@@H]1[C@H](O)[C@@H](C)/C=C/C=C/C=C/C=C/C=C/C=C/C=C/[C@H](O[C@@H]2O[C@H](C)[C@@H](O)[C@H](N)[C@@H]2O)C[C@@H]2O[C@](O)(C[C@@H](O)C[C@@H](O)[C@H](O)CC[C@@H](O)C[C@@H](O)CC(=O)O[C@H]1C)C[C@H](O)[C@H]2C(=O)O [AmB, amphotericin B, reference compound] | > 400 µM | – | –
COC(=O)[C@H](CO)NC(C)=C1C(=O)C=C2Oc3c(C(C)=O)c(O)c(C)c(O)c3[C@@]2(C)C1=O [(9bR,15S)-1, Methyl (1-((R)-6-acetyl-7,9-dihydroxy-8,9b-dimethyl-1,3-dioxo-3,9b-dihydrodibenzo[b,d]furan-2(1H)-ylidene)ethyl)-L-serinate] | 450 µM (≈ 200 µg/mL) | 150 to 4700 µM (≈ 66.8 to 2090 µg/mL) | –
usnic acid [UA] | – | – | <0.3 (lit.)[60] mM
OC(Cn1cncn1)(Cn1cncn1)c1ccc(F)cc1F [FCZ, fluconazole, reference compound] | > 200 µM | – | –
COC(=O)[C@H](CO)NC(C)=C1C(=O)C=C2Oc3c(C(C)=O)c(O)c(C)c(O)c3[C@]2(C)C1=O [(9bS,15S)-1, Methyl (1-((S)-6-acetyl-7,9-dihydroxy-8,9b-dimethyl-1,3-dioxo-3,9b-dihydrodibenzo[b,d]-furan-2(1H)-ylidene)ethyl)-L-serinate] | 28 µM (≈ 12.5 µg/mL) | 150 µM (≈ 66.8 µg/mL) | –
CC(=O)c1c(O)c(C)c(O)c2c1OC1=CC(=O)C(=C(C)N[C@@H](CCCNC(=N)N)C(=O)O)C(=O)[C@@]12C [(9bR,15S)-2, (1-((R)-6-Acetyl-7,9-dihydroxy-8,9b-dimethyl-1,3-dioxo-3,9b-dihydrodibenzo[b,d]furan-2(1H)-ylidene)ethyl)-L-arginine] | 400 µM (≈ 200 µg/mL) | – | –
CC(=O)c1c(O)c(C)c(O)c2c1OC1=CC(=O)C(=C(C)N[C@@H](CCCNC(=N)N)C(=O)O)C(=O)[C@]12C [(9bS,15S)-2, (1-((S)-6-Acetyl-7,9-dihydroxy-8,9b-dimethyl-1,3-dioxo-3,9b-dihydrodibenzo[b,d]furan-2(1H)-ylidene)ethyl)-L-arginine] | 100 µM (≈ 50.1 µg/mL) | – | –

Reference: paper PMC12272722 (RSC Medicinal Chemistry, 2025)
